Measured values collected from several papers.
Each line is one published result; the experiments were not run side by side. Converted amounts (≈) assume the structure as drawn.
Organism: Staphylococcus aureus

O=C(O)c1cn(C2CC2)c2cc(N3CCNCC3)c(F)cc2c1=O — inhibition zone (microbial growth, disc diffusion; 100 µg/mL, 24 h): 0 mm
CO/N=C(\C(=O)N[C@@H]1C(=O)N2C(C(=O)O)=C(CSC(=O)c3ccco3)CS[C@H]12)c1csc(N)n1 — MBC (microbial killing; ATCC25923; 18 h): 2 µg/mL
CN(C)[C@@H]1C(O)=C(C(N)=O)C(=O)[C@@]2(O)C(O)=C3C(=O)c4c(O)cccc4[C@@](C)(O)[C@H]3C[C@@H]12 — inhibition zone (microbial growth, disc diffusion; 100 µg/mL, 24 h): 25 mm
O=c1c(O)c(-c2ccc(O)c(O)c2)oc2cc(O)cc(O)c12 — IC50 (microbial growth; ATCC29213; 24 h): > 100000 nM
C[C@H]1COc2c(N3CCN(C)CC3)c(F)cc3c(=O)c(C(=O)O)cn1c23 — MBC (microbial killing; ATCC25904): 0.09 µg/mL (≈ 0.249 µM)
CC(O)CSc1nnc(COc2ccc(Cl)cc2Br)n1-c1ccccc1 (stereo not drawn) — inhibition zone (microbial growth, disc diffusion; 25 µg/disc): 19.3 mm
CN[C@H](CC(C)C)C(=O)N[C@H]1C(=O)N[C@@H](CC(N)=O)C(=O)N[C@H]2C(=O)N[C@H]3C(=O)N[C@H](C(=O)N[C@H](C(=O)O)c4cc(O)cc(O)c4-c4cc3ccc4O)[C@H](O)c3ccc(c(Cl)c3)Oc3cc2cc(c3O[C@@H]2O[C@H](CO)[C@@H](O)[C@H](O)[C@H]2O[C@H]2C[C@](C)(N)[C@H](O)[C@H](C)O2)Oc2ccc(cc2Cl)[C@H]1O — MBC (microbial killing; ATCC25923; 18 h): 2 µg/mL (≈ 1.38 µM)
C=C/C=C(\C)CC[C@@H]1C[C@H](O)CC(=O)O1 — MIC (microbial growth, broth dilution; ATCC6538P): 256 µg/mL (≈ 1220 µM)
Cc1ccc(-c2nnc(SCC(C)O)n2-c2ccccc2)cc1 (stereo not drawn) — inhibition zone (microbial growth, disc diffusion; 25 µg/disc): 10 mm
CN[C@H](CC(C)C)C(=O)N[C@H]1C(=O)N[C@@H](CC(N)=O)C(=O)N[C@H]2C(=O)N[C@H]3C(=O)N[C@H](C(=O)N[C@H](C(=O)O)c4cc(O)cc(O)c4-c4cc3ccc4O)[C@H](O)c3ccc(c(Cl)c3)Oc3cc2cc(c3O[C@@H]2O[C@H](CO)[C@@H](O)[C@H](O)[C@H]2O[C@H]2C[C@](C)(N)[C@H](O)[C@H](C)O2)Oc2ccc(cc2Cl)[C@H]1O — MBC (microbial killing; ATCC25904): 1.95 µg/mL (≈ 1.35 µM)
CN[C@H](CC(C)C)C(=O)N[C@H]1C(=O)N[C@@H](CC(N)=O)C(=O)N[C@H]2C(=O)N[C@H]3C(=O)N[C@H](C(=O)N[C@H](C(=O)O)c4cc(O)cc(O)c4-c4cc3ccc4O)[C@H](O)c3ccc(c(Cl)c3)Oc3cc2cc(c3O[C@@H]2O[C@H](CO)[C@@H](O)[C@H](O)[C@H]2O[C@H]2C[C@](C)(N)[C@H](O)[C@H](C)O2)Oc2ccc(cc2Cl)[C@H]1O — IC50 (microbial growth; ATCC29213; 24 h): 2160 nM
CC(O)CSc1nnc(Cn2cnc3c2c(=O)n(C)c(=O)n3C)n1-c1ccccc1 (stereo not drawn) — inhibition zone (microbial growth, disc diffusion; 25 µg/disc): 12.7 mm
